Laboratory results published in ChEMBL document CHEMBL3297708, “Lead optimization of a novel series of imidazo[1,2-a]pyridine amides leading to a clinical candidate (Q203) as a multi- and extensively-drug-resistant anti-tuberculosis agent” (J Med Chem, 2014).
Converted amounts (≈) assume the structure as drawn.

Columns and labels:
[1] = system: Mycobacterium tuberculosis; test: Antimycobacterial activity against Mycobacterium tuberculosis H37Rv in liquid broth culture medium; assay type: functional
Outline: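 M. tuberculosis H37Rv replicating in liquid broth culture medium; MIC80 determined, i.e. concentration inhibiting 80% of growth.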

[2] = system: Mycobacterium tuberculosis; test: Antimycobacterial activity against Mycobacterium tuberculosis H37Rv in macrophages; assay type: functional
Outline: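 M. tuberculosis H37Rv replicating inside macrophages; intracellular MIC80 determined, i.e. concentration inhibiting 80% of growth.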

[3] = Half life in human liver microsomes; assay type: ADME
Outline: (§1)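 Metabolic stability measured by incubation in human or mouse liver microsomal preparations; half-life reported.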

[4] = Half life in mouse liver microsomes; assay type: ADME; outline: as §1
Cytochrome P450 2D6 = Cytochrome P450 2D6 (Homo sapiens, UniProt P10635); test: Inhibition of recombinant CYP2D6 (unknown origin) by LC/MS/MS analysis; assay type: ADME
Outline: (§2)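 Recombinant CYP enzymes (5 pmol/mL) with substrate, in 100 mM potassium phosphate pH 7.4, 3.3 mM MgCl2, with or without 1 mM NADPH; incubated 10 min (CYP1A2, CYP2C9), 20 min (CYP2C19, CYP2D6), or 3 min (CYP3A4); stopped with cold stop solution containing tolbutamide internal standard; metabolite measured by LC-MS/MS.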

Cytochrome P450 3A4 = Cytochrome P450 3A4 (Homo sapiens, UniProt P08684); test: Inhibition of recombinant CYP3A4 (unknown origin) by LC/MS/MS analysis; assay type: ADME; outline: as §2
[5] = Solubility of the compound in aqueous solution at pH 2.1; assay type: physicochemical
Cytochrome P450 1A2 = target: T1, Cytochrome P450 1A2 (Homo sapiens, UniProt P05177); test: Inhibition of recombinant CYP1A2 (unknown origin) by LC/MS/MS analysis; assay type: ADME; outline: as §2
T1 sequence (P05177 whole entry): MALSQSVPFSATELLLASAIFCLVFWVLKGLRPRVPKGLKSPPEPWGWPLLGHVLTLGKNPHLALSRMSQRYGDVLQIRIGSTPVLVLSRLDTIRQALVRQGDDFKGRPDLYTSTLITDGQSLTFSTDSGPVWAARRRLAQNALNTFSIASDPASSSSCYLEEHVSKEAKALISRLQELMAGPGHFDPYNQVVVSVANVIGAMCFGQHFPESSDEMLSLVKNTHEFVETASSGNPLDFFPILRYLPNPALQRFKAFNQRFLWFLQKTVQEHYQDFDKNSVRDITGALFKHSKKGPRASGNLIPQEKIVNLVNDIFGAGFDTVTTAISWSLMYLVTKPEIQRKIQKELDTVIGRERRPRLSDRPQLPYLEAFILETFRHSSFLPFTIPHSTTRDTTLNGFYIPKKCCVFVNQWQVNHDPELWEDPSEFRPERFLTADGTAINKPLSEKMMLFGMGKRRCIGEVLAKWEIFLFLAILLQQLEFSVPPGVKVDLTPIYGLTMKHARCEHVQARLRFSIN

[6] = Solubility of the compound in phosphate buffer at pH 7.4; assay type: physicochemical
Cytochrome P450 2C19 = Cytochrome P450 2C19 (Homo sapiens, UniProt P33261); test: Inhibition of recombinant CYP2C19 (unknown origin) by LC/MS/MS analysis; assay type: ADME; outline: as §2
Cytochrome P450 2C9 = Cytochrome P450 2C9 (Homo sapiens, UniProt P11712); test: Inhibition of recombinant CYP2C9 (unknown origin) by LC/MS/MS analysis; assay type: ADME; outline: as §2
Sequence of Cytochrome P450 2C9 (P11712 whole entry): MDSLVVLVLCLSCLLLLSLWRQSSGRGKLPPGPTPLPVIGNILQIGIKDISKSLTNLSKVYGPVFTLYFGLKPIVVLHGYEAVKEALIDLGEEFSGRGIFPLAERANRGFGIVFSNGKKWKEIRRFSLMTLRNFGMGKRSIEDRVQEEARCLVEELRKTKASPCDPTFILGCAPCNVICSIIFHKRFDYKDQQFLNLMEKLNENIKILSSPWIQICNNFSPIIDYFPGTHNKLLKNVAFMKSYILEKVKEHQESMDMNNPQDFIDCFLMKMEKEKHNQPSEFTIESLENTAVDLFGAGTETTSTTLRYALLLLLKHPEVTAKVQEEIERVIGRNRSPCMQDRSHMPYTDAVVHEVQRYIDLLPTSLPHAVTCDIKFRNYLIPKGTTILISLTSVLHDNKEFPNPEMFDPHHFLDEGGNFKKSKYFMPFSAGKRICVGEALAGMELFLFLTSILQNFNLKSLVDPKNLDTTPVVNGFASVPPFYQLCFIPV

Sequence of Cytochrome P450 2D6 (P10635 whole entry): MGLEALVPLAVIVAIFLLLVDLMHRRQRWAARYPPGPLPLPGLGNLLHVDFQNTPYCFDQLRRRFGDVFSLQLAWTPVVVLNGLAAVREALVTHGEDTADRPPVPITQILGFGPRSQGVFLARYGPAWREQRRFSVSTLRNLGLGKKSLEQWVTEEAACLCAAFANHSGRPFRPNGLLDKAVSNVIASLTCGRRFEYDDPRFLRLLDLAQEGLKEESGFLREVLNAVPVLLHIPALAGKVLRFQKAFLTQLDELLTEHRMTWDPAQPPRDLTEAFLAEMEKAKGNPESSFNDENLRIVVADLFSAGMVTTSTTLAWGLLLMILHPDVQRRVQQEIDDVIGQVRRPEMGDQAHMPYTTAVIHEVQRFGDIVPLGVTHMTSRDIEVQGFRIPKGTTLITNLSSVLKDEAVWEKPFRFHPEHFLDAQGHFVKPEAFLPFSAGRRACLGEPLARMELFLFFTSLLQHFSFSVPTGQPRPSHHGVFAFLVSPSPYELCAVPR
Sequence of Cytochrome P450 2C19 (P33261 whole entry): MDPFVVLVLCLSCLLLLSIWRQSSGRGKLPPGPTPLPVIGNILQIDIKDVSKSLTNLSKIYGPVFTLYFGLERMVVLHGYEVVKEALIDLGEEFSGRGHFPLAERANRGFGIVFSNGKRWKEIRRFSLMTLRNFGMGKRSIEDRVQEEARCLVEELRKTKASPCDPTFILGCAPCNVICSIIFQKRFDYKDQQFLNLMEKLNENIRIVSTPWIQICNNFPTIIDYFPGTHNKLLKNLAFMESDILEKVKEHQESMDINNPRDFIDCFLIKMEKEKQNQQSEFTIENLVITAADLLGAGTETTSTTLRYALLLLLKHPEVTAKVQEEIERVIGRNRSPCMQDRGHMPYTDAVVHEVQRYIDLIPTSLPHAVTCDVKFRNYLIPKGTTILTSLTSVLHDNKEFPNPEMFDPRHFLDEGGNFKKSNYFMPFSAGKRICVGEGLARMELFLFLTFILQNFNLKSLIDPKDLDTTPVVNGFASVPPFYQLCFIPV
Sequence of Cytochrome P450 3A4 (P08684 whole entry): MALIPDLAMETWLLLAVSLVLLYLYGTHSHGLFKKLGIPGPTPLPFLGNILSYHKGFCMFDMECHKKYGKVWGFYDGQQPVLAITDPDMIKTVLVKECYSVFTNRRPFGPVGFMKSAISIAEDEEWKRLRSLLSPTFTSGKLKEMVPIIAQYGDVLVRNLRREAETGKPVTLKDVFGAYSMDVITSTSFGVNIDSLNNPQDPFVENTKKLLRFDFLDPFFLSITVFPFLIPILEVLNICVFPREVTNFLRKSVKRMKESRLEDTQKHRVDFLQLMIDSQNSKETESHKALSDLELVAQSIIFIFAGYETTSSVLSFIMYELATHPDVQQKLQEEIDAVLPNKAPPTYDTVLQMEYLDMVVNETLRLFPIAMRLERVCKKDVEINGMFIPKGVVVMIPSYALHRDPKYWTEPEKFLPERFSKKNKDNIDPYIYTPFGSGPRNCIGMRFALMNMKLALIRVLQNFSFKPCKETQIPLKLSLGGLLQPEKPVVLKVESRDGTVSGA

| Structure (SMILES) | MIC80 [1] [µM] | MIC80 [2] [µM] | half-life [3] [min] | half-life [4] [min] | IC50 (Cytochrome P450 2D6) [µM] | IC50 (Cytochrome P450 3A4) [µM] | solubility [5] [µg/mL] | IC50 (Cytochrome P450 1A2) [µM] | solubility [6] [µg/mL] | IC50 (Cytochrome P450 2C19) [µM] | IC50 (Cytochrome P450 2C9) [µM] |
| --- | --- | --- | --- | --- | --- | --- | --- | --- | --- | --- | --- |
| CCc1nc2cc(Cl)ccn2c1C(=O)NCc1ccc(-c2ccc(C(C)(C)C)cc2)cc1 | 0.012 (≈ 5.35 ng/mL) | 0.00046 (≈ 0.205 ng/mL) | 18.5 | 50.7 | – | – | – | – | – | – | – |
| CCc1nc2ccc(Cl)cn2c1C(=O)NCc1ccc(N2CCC(c3ccc(F)cc3)CC2)cc1 | < 0.0005 | 0.00036 (≈ 0.177 ng/mL) | 62.6 | 20.3 | > 40 | > 40 | 38.5 (≈ 78.5 µM) | > 40 | 3.99 (≈ 8.13 µM) | > 40 | > 40 |
| CCc1nc2cc(Cl)ccn2c1C(=O)NCc1ccc(N2CCN(C)CC2)cc1 | 4.39 (≈ 1810 ng/mL) | 0.36 (≈ 148 ng/mL) | 117 | 12.1 | – | – | – | – | – | – | – |
| CCc1nc2cc(Cl)ccn2c1C(=O)NCc1ccc(N2CCC(c3ccc(Cl)cc3)CC2)cc1 | 0.001 (≈ 0.507 ng/mL) | 0.00046 (≈ 0.233 ng/mL) | 67.3 | 112 | > 40 | > 40 | – | > 40 | – | 0.38 | 0.19 |
| CCc1nc2cc(Cl)ccn2c1C(=O)NCc1ccc(-n2cc3c(c2)CCCC3)cc1 | 0.034 (≈ 14.7 ng/mL) | 0.00374 (≈ 1.62 ng/mL) | 27.3 | 62.3 | – | – | – | – | – | – | – |
| CCc1nc2ccc(Cl)cn2c1CNCc1ccc(-c2ccccc2)cc1 | 0.81 (≈ 304 ng/mL) | 0.2 (≈ 75.2 ng/mL) | – | – | – | – | – | – | – | – | – |
| Cc1nc2ccccn2c1C(=O)NCc1ccc(-c2ccccc2)cc1 | 0.25 (≈ 85.4 ng/mL) | 0.02 (≈ 6.83 ng/mL) | – | – | – | – | – | – | – | – | – |
| CCc1nc2ccccn2c1C(=O)NCc1ccc(-c2ccccc2)cc1 | 0.063 (≈ 22.4 ng/mL) | 0.097 (≈ 34.5 ng/mL) | 27.1 | – | – | – | – | – | – | – | – |
| CCc1nc2ccc(Cl)cn2c1C(=O)N(C)Cc1ccc(-c2ccccc2)cc1 | 8.69 (≈ 3510 ng/mL) | 0.97 (≈ 392 ng/mL) | – | – | – | – | – | – | – | – | – |
| CCc1nc2cc(Cl)ccn2c1C(=O)NCc1ccc(-c2ccc(C)cc2)cc1 | < 0.0005 | 0.00135 (≈ 0.545 ng/mL) | 25.4 | 23.1 | – | – | – | – | – | – | – |
| CCc1nc2cc(Cl)ccn2c1C(=O)NCc1ccc(N2CCC(Cl)CC2)cc1 | 0.019 (≈ 8.2 ng/mL) | 0.002 (≈ 0.863 ng/mL) | 11 | 5.2 | – | – | – | – | – | – | – |
| CCc1nc2cc(Cl)ccn2c1C(=O)NCc1ccc(N2CCCCCC2)cc1 | 0.035 (≈ 14.4 ng/mL) | 0.01 (≈ 4.11 ng/mL) | 2.9 | 1.9 | – | – | – | – | – | – | – |
| CCc1nc2ccc(Cl)cn2c1C(=O)NCc1ccc(N2CCC(c3ccc(Cl)cc3)CC2)cc1 | 0.0041 (≈ 2.08 ng/mL) | 0.0013 (≈ 0.66 ng/mL) | 57.9 | 116 | > 40 | > 40 | 39.7 (≈ 78.3 µM) | > 40 | 2.59 (≈ 5.1 µM) | 6.77 | 0.26 |
| CCc1nc2ccc(Cl)cn2c1C(=O)NCc1ccc(-c2ccccc2)cc1 | 0.045 (≈ 17.5 ng/mL) | 0.00139 (≈ 0.542 ng/mL) | 22.8 | 19.3 | – | – | – | – | – | – | – |
| CCc1nc2cc(Cl)ccn2c1C(=O)NCc1ccc(-c2ccc(Cl)cc2)cc1 | 0.0013 (≈ 0.552 ng/mL) | 0.00101 (≈ 0.429 ng/mL) | > 120 | > 60 | – | – | – | – | – | – | – |
| CCc1nc2cc(Cl)ccn2c1C(=O)NCc1ccc(-c2ccc[nH]2)cc1 | 2 (≈ 758 ng/mL) | 0.14 (≈ 53 ng/mL) | > 120 | 10.8 | – | – | – | – | – | – | – |
| CCc1nc2ccc(Cl)cn2c1C(=O)NCc1ccc(-c2ccc(C#N)cc2)cc1 | < 0.0005 | 0.00068 (≈ 0.282 ng/mL) | > 120 | > 60 | – | – | 1.06 (≈ 2.55 µM) | – | 0.61 (≈ 1.47 µM) | – | – |
| CO[C@H]1/C=C/O[C@@]2(C)Oc3c(C)c(O)c4c(O)c(c(/C=N/N5CCN(C)CC5)c(O)c4c3C2=O)NC(=O)/C(C)=C\C=C\[C@H](C)[C@H](O)[C@@H](C)[C@@H](O)[C@@H](C)[C@H](OC(C)=O)[C@@H]1C [RIFAMPIN] | 0.0266 (≈ 21.9 ng/mL) | 0.18 (≈ 148 ng/mL) | – | – | – | – | – | – | – | – | – |
| CCCc1nc2ccccn2c1C(=O)NCc1ccc(-c2ccccc2)cc1 | 1.18 (≈ 436 ng/mL) | 0.05 (≈ 18.5 ng/mL) | 22.4 | 8.7 | – | – | – | – | – | – | – |
